Screens as filed in PubChem BioAssay.
Only some compounds are listed: those with a hit (about 2.3% of all), similar ones and a draw of the others.
TRPC4 PAM = TRPC4 (mouse) allosteric potentiation; Q9QUQ5; HEK293 TRPC4beta/mu-opioid, DAMGO EC20, Fluo-4 Ca2+ flux; active compounds read high; B-score at 10 µM; 0.42% of 310,000 active; AID 2227;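 active = B-score of calcium response area above 5 SD of library B-scores, with initial fluorescence ratio within 5 SD of library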;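 also: B-score of integrated fluorescence ratio over time as area under calcium response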
TRPC6 inh = blocks the mouse TRPC6 cation channel; Q61143; HEK293-TRPC6, membrane potential dye, ACh-evoked depolarization; active compounds read low; B-score at 10 µM; 1.1% of 310,000 active; AID 2553;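 active = B-score under library mean minus 3 SD, initial fluorescence not abnormally high, positive integrated signal ratio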;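 also: B-score derived from integrated fluorescence ratio over the kinetic read; more negative B-score means stronger inhibition of depolarization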
TRPC4 block = blocks the mouse TRPC4 cation channel; Q9QUQ5; HEK293 TRPC4beta/mu-opioid, DAMGO-evoked Fluo4 calcium flux; active compounds read low; B-score at 10 µM; 0.39% of 300,000 active; AID 2247;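 active = B-score over 3 SD under the library average, no early fluorescence shift, positive overall ratio signal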
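Assay system – HEK293 line stably carrying TRPC4beta and mu-opioid receptor · Doses – single dose · Detection – Fluo4 calcium-dye fluorescence, kinetic read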
TRPC4 act = activators of mouse TRPC4 channel. HEK293 TRPC4beta/mu-opioid, Fluo4 calcium fluorescence; active compounds read high. AID 2237. 0.49% of 310,000 active. Q9QUQ5. B-score at 10 µM;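 active = B-score above 5 SD of library B-scores, and initial fluorescence ratio not above library mean plus 5 SD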;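 also: positive B-score marks a calcium rise read as TRPC4 activation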
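system = HEK293 cells stably co-expressing mouse TRPC4beta and mu-opioid receptor | schedule = Fluo4 dye loading 45 min at room temperature, 110 s recording | measure = B-scored integrated calcium fluorescence ratio | signal = Fluo4 calcium-sensitive dye fluorescence, kinetic, 1 Hz baseline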
DNA FID counter = displaces DNA intercalator in HCV helicase counter-screen. inhibition, % at 7.9 µM. DNA fluorescent intercalator displacement, fluorescence. AID 1845. 0.17% of 290,000 active; in the data active = inhibition above about 37%;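 also: 0% = vehicle and 100% = reference compound; higher means more ethidium bromide displaced from hairpin DNA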
TRPC6 activator = activators of mouse TRPC6 channel | Q61143 | B-score at 10 µM | HEK293-TRPC6 membrane potential dye fluorescence; active compounds read high | 0.13% of 310,000 active | AID 2550;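 active = B-score of the integrated fluorescence ratio above library mean plus 3 SD, and starting fluorescence ratio within library mean plus 5 SD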;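 also: higher score means more depolarization so channel activation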
TRPC4 sel inh 2 = second check of whether TRPC6 inhibitors also affect mouse TRPC4; inhibition, % at 10 µM; AID 2776; 42% of 920 active; HEK293 TRPC4/MOR, membrane potential dye fluorescence; channel activated by saturating DAMGO dose; shares compounds with TRPC6 inh;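 active = compounds whose fluorescence signal differed from control wells by over 3 SD, either direction, in both duplicate plates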
TRPC4 spec = tests whether TRPC6 inhibitors also affect mouse TRPC4 | shares compounds with TRPC6 inh | HEK293 TRPC4/mu-opioid, membrane potential fluorescence | activity change, negative = inhibition, % at 10 µM | 61% of 920 active | AID 2777;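 active = rise or fall in signal beyond 3 SD of buffer-only wells in both replicate plates, either sign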;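 also: integrated kinetic ratio of fluorescence range over baseline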
HEK293 MPD ctr 2-1 = second check of TRPC6 inhibitor effects in parental HEK293 cells; shares compounds with TRPC6 inh; parental HEK293 membrane potential dye fluorescence; maximal acetylcholine challenge after compound addition; signal change vs control, % at 10 µM; 31% of 920 active; AID 2779;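 active = membrane potential signal moving either way by over 3 SD of the maximum-effect control, in both duplicate plates, meaning non-specific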
HEK293 MPD ctr-1 = checks TRPC6 inhibitor effects in parental HEK293 cells. shares compounds with TRPC6 inh. parental HEK293 membrane potential dye fluorescence. membrane potential signal change, % at 10 µM. 60% of 920 active;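 active = membrane potential signal shifting up or down by more than 3 SD of buffer-only wells, on both duplicate plates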
HEK293 MPD ctr-2 = counter-screen for TRPC6 modulators: effect in parental HEK293 cells; shares compounds with TRPC6 inh; 51% of 2,400 active; membrane potential dye fluorescence; membrane potential signal change, % at 10 µM; AID 488924;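 active = membrane potential signal moves up or down beyond 5 SD from buffer-only wells, on both duplicate plates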
HEK293 MPD ctr 2-2 = parental HEK293 nonspecific activity of TRPC6 modulators, second screen | shares compounds with TRPC6 inh | membrane potential dye fluorescence; after compound, maximal acetylcholine stimulation | inhibition, % at 10 µM | 14% of 2,400 active | AID 488926;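 active = membrane potential signal drops by more than 5 SD from the mean control signal, in both duplicate plates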;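 also: plate controls were acetylcholine ECmax control wells for no effect and buffer only wells for full effect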
TRPC4/MOR mod = selectivity of TRPC6 modulators against mouse TRPC4 | HEK293 TRPC4/mu-opioid, membrane potential fluorescence | shares compounds with TRPC6 inh | 69% of 2,400 active | percent change from control (negative = decrease, positive = increase), % at 10 µM;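 active = membrane potential signal moved up or down beyond 5 SD of buffer control wells, in both duplicate plates, actives on both sides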;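 also: plate controls were assay buffer wells for no effect and DAMGO maximal-effect wells for full effect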
TRPC4/MOR inh 2 = second selectivity test of TRPC6 modulators against mouse TRPC4. inhibition, % at 10 µM. 55% of 2,400 active. HEK293 TRPC4/mu-opioid, membrane potential dye fluorescence; stimulated with maximal-effect DAMGO. AID 488928. shares compounds with TRPC6 inh;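 active = drop in membrane potential signal beyond 5 SD of the control wells in both duplicate plates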;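 also: TRPC4 counter screen for TRPC6 hits run under conditions tuned for TRPC6 not TRPC4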
TRPC6 block conf = mouse TRPC6 inhibitor confirmation. shares compounds with TRPC6 inh. HEK293-TRPC6, membrane potential dye, ACh-evoked depolarization. inhibition, % at 10 µM. 43% of 3,300 active. AID 488960;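 active = fluorescence ratio falls more than 5 SD below the full-stimulation control mean, in both duplicate runs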;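 also: integrated fluorescence ratio of peak minus minimum over baseline after agonist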
TRPC6 act conf = confirmation of mouse TRPC6 activators; shares compounds with TRPC6 inh; HEK293-TRPC6 membrane potential dye fluorescence, FDSS; activation, % at 10 µM; 11% of 2,800 active; AID 488961;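 active = ratio signal rise beyond 5 SD above unstimulated control wells' mean, seen in both duplicate runs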;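 also: plate controls were buffer EC0 wells for no effect and acetylcholine ECmax response for full effect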
* = called active by the depositor; i = inactive; / = not tested or not shown.

SMILES	TRPC4 PAM	TRPC6 inh	TRPC4 block	TRPC4 act	DNA FID counter	TRPC6 activator	HEK293 MPD ctr-2	HEK293 MPD ctr 2-2	TRPC4/MOR mod	TRPC4/MOR inh 2	TRPC6 block conf	TRPC6 act conf	others
OC(COc1ccccc1F)CN1CCC(Cc2ccccc2)CC1 (configuration not stated)	i	-5.1*	i	i	8	i	155%*	i	25%*	44%*	i	/
CCOc1ccc(CN(C)C(=O)c2ccc3ccccc3n2)cc1	i	-5.8*	i	i	-36	i	i	i	i	i	i	i
O=C(COc1ccccc1)NCC(=O)N1CCCC1	i	i	i	i	-3	i	/	/	/	/	/	/
Cc1cc(C)c2oc(-c3cccc(N)c3)nc2c1	i	i	i	i	-24	i	/	/	/	/	/	/
Cc1cc(C)n2nc(C(=O)Nc3ccc(S(=O)(=O)N(C)C)cc3)nc2n1	i	-6*	i	i	-1	i	-247%*	i	-41%*	36%*	i	i
CCCCCCOC(=O)c1ccc(N)cc1	i	-5.5*	i	i	-19	i	i	i	i	34%*	i	i
O=C(Nc1ccc(C2=NCCN2)cc1)c1ccc(C(=O)Nc2ccc(C3=NCCN3)cc2)c([N+](=O)[O-])c1	i	i	i	i	70*	15*	440%*	i	70%*	i	i	193%*
Cc1c(CN(C)C)c2c(n1Cc1ccccc1)C(=O)c1ccccc1-2	i	-7*	-6*	i	24	i	-174%*	i	-33%*	78%*	44%*	i
Cc1cccc(NS(=O)(=O)c2cc(C(=O)N3CCN(C)CC3)ccc2C)c1	i	i	i	i	0	i	/	/	/	/	/	/
Cc1ccc(-n2nc3c(=O)n(CC(=O)NC4CCCCC4)nc(C)c3c2C)cc1	i	i	i	i	-29	i	/	/	/	/	/	/
COc1ccc(C)cc1N(C(=O)c1ccccc1)c1nc2ccccc2s1	i	i	i	i	-13	i	/	/	/	/	/	/
CCC1(c2ccccc2)NC(=O)N(CC(=O)NNC(=O)c2ccoc2C)C1=O (configuration not stated)	i	i	i	i	/	i	/	/	/	/	/	/
COC(=O)c1ccc(CN2CCN(C3CCCC3)C(CCO)C2)cc1 (configuration not stated)	i	-9.5*	i	i	5	i	/	/	/	/	63%*	/	TRPC4 sel inh 2=i;TRPC4 spec=2.2%*;HEK293 MPD ctr 2-1=6.0%*;HEK293 MPD ctr-1=4.6%*
CCCn1c(N2CCN(Cc3ccc(Cl)cc3)CC2)nc2ccccc21	i	i	i	i	-26	i	/	/	/	/	/	/
Cc1cccn2c(=O)c3cc(C(=O)NCc4cccnc4)c(=N)n(C(C)C)c3nc12	i	-6.2*	i	i	-2	i	i	i	i	38%*	i	i
Cc1onc(-c2ccccc2Cl)c1C(=O)N1CCN(c2ccc(F)cc2)CC1	i	i	i	i	-37	i	/	/	/	/	/	/
O=C(CSc1nnc(-c2ccco2)n1Cc1ccccc1)OC1CCCCC1	i	i	i	i	-34	12*	382%*	i	53%*	52%*	i	86%*
Cc1cc(C)c2nc(N(CCCN(C)C)C(=O)c3ccc4c(c3)OCCO4)sc2c1	i	-8.2*	i	i	/	i	/	/	/	/	i	i	TRPC4 sel inh 2=i;TRPC4 spec=i;HEK293 MPD ctr 2-1=i;HEK293 MPD ctr-1=0.4%*
CCN(CC)CCNC(=O)c1nn(-c2ccc(C)cc2)c(=O)c2c1c1ccccc1n2C	i	-8.9*	i	i	13	i	/	/	/	/	64%*	i	TRPC4 sel inh 2=56%*;TRPC4 spec=-15%*;HEK293 MPD ctr 2-1=i;HEK293 MPD ctr-1=-187%*
CC12CCC(=O)N1C(C(=O)OCC(=O)Nc1sccc1C#N)CS2 (configuration not stated)	i	i	i	i	5	i	/	/	/	/	/	/
Cc1ccc(Cn2c(=N)n(CC(O)COc3ccccc3)c3ccccc32)cc1 (configuration not stated)	i	-5.9*	i	72*	24	i	i	i	68%*	115%*	46%*	/
Cc1cc(NC(=O)CNCC(c2ccccc2)N(C)C)c([N+](=O)[O-])cc1C (configuration not stated)	i	-9.4*	i	i	9	i	/	/	/	/	i	i	TRPC4 sel inh 2=64%*;TRPC4 spec=-12%*;HEK293 MPD ctr 2-1=i;HEK293 MPD ctr-1=-151%*
O=C1c2ccccc2C(=O)N1CCc1nc(-c2ccccn2)no1	i	i	i	i	-1	i	/	/	/	/	/	/
CCN(CC)c1ccc(/C=C(/C#N)C(=O)NCc2ccccc2)o1	i	i	i	i	-9	19*	590%*	i	183%*	i	i	132%*
CC(C)CCNC(=O)C(c1ccco1)N(Cc1cccs1)C(=O)Cn1nnc2ccccc21 (configuration not stated)	i	i	i	i	-27	15*	281%*	i	72%*	i	i	98%*
CC1=C(C)C(O)N(Cc2ccccc2)C1=O (configuration not stated)	i	i	i	i	-1	i	/	/	/	/	/	/
